{"data": "Experimental data gathered from unrelated publications", "ABL1 H396P phosphorylated": "Tyrosine-protein kinase ABL1, phosphorylated (ABL1, Homo sapiens, UniProt P00519, H396P)", "ABL1 Y253F phosphorylated": "Tyrosine-protein kinase ABL1, phosphorylated (ABL1, Homo sapiens, UniProt P00519, Y253F)", "ABL1 M351T": "Tyrosine-protein kinase ABL1 (ABL1, Homo sapiens, UniProt P00519, M351T)", "ABL1 phosphorylated": "Tyrosine-protein kinase ABL1, phosphorylated (ABL1, Homo sapiens, UniProt P00519)", "ABL1 non-phosphorylated": "Tyrosine-protein kinase ABL1, non-phosphorylated (ABL1, Homo sapiens, UniProt P00519)", "ABL1 Q252H non-phosphorylated": "Tyrosine-protein kinase ABL1, non-phosphorylated (ABL1, Homo sapiens, UniProt P00519, Q252H)", "ABL1 Q252H phosphorylated": "Tyrosine-protein kinase ABL1, phosphorylated (ABL1, Homo sapiens, UniProt P00519, Q252H)", "ABL1 F317L phosphorylated": "Tyrosine-protein kinase ABL1, phosphorylated (ABL1, Homo sapiens, UniProt P00519, F317L)", "ABL1 F317I non-phosphorylated": "Tyrosine-protein kinase ABL1, non-phosphorylated (ABL1, Homo sapiens, UniProt P00519, F317I)", "ABL1 F317L": "Tyrosine-protein kinase ABL1 (ABL1, Homo sapiens, UniProt P00519, F317L)"}
{"Structure (SMILES)": "COc1cnc(Nc2cccc(S(N)(=O)=O)c2)nc1N1CCN(c2ccccc2)CC1", "target": "ABL1 H396P phosphorylated", "test": "binding, competition with immobilised ligand", "setting": "1 µM", "remaining binding": "87%"}
{"Structure (SMILES)": "CSc1cccnc1N1CCN(Cc2nc3ccccc3[nH]2)CC1", "target": "ABL1 Y253F phosphorylated", "test": "cell-free assay, competition with immobilised ligand", "setting": "1 µM", "remaining binding": "76%"}
{"Structure (SMILES)": "Cc1cnn2ncc(-c3ccnc(N(C)C)n3)c2c1", "target": "ABL1 M351T", "test": "binding", "setting": "1 µM", "remaining binding": "91%"}
{"Structure (SMILES)": "CC(C)(C)c1ccc(-c2nc(CBr)nn2-c2cccc(O)c2)cc1", "target": "Tyrosine-protein kinase ABL1, phosphorylated (ABL1, Homo sapiens, UniProt P00519, T315I)", "test": "cell-free assay, competition with immobilised ligand", "setting": "10 µM", "remaining binding": "82%"}
{"Structure (SMILES)": "O=C(c1ccc(Nc2ncc(Cl)c(-c3cc4ccccc4s3)n2)cc1)N1CCC(N2CCCC2)CC1", "target": "Tyrosine-protein kinase ABL1, non-phosphorylated (ABL1, Homo sapiens, UniProt P00519, H396P)", "test": "binding, competition with immobilised ligand", "setting": "1 µM", "remaining binding": "1.8%"}
{"Structure (SMILES)": "COC(=O)Nc1nc2ccc(C(=O)c3ccccc3)cc2[nH]1", "target": "ABL1 phosphorylated", "test": "cell-free assay, competition with immobilised ligand", "setting": "10 µM", "remaining binding": "0.9%"}
{"Structure (SMILES)": "Cc1cnc(Nc2ccc(C(=O)N3CCC(N4CCCC4)CC3)cc2)nc1-c1cc2ccccc2s1", "target": "ABL1 non-phosphorylated", "test": "binding, competition with immobilised ligand", "setting": "1 µM", "remaining binding": "2.7%"}
{"Structure (SMILES)": "CN(c1ccnc(CNc2nc(Nc3ccc4c(c3)CC(=O)N4)ncc2C(F)(F)F)n1)S(C)(=O)=O", "target": "ABL1 phosphorylated", "test": "cell-free assay, competition with immobilised ligand", "setting": "1 µM", "remaining binding": "40%"}
{"Structure (SMILES)": "CN(c1nccc(-c2cnn3ncccc23)n1)C1CC1", "target": "ABL1 non-phosphorylated", "test": "binding", "setting": "1 µM", "remaining binding": "100%"}
{"Structure (SMILES)": "CCc1ccccc1C(=O)Nc1n[nH]c2c(C)c(F)c(C3C(C#N)=C(C)N(C)C(C)=C3C#N)cc12", "target": "ABL1 Q252H non-phosphorylated", "test": "cell-free assay, competition with immobilised ligand", "setting": "1 µM", "remaining binding": "82%"}
{"Structure (SMILES)": "CNC(=O)[C@@H]1CC[C@@H](n2c(-c3ccc4cnccc4c3)nc3ccc(C(=O)NCc4cccc(C(N)=O)c4)cc32)C1", "target": "ABL1 phosphorylated", "test": "binding, competition with immobilised ligand", "setting": "1 µM", "remaining binding": "90%"}
{"Structure (SMILES)": "Nc1c(C(=O)NCc2ccc(C(=O)NCCCC3CCCCC3)cc2)cnn1-c1ccccc1", "target": "ABL1 Q252H phosphorylated", "test": "cell-free assay, competition with immobilised ligand", "setting": "0.1 µM", "remaining binding": "98%"}
{"Structure (SMILES)": "CN(CCCC(F)(F)F)c1nccc(-c2cnn3ncccc23)n1", "target": "Tyrosine-protein kinase ABL1 (ABL1, Homo sapiens, UniProt P00519, Y253F)", "test": "binding", "setting": "1 µM", "remaining binding": "89%"}
{"Structure (SMILES)": "COc1cnc(Nc2cccc(S(N)(=O)=O)c2)nc1N1CCN(c2ccccc2)C(=O)C1", "target": "ABL1 F317L phosphorylated", "test": "binding, competition with immobilised ligand", "setting": "1 µM", "remaining binding": "97%"}
{"Structure (SMILES)": "CN(C)c1nccc(-c2cnc3ncccn23)n1", "target": "ABL1 M351T", "test": "binding", "setting": "1 µM", "remaining binding": "78%"}
{"Structure (SMILES)": "C[C@@H](c1ccc(-n2cnc3c(N)ncnc32)cc1)N1CCc2nn(C)c(Cc3ccccc3)c2C1=O", "target": "Tyrosine-protein kinase ABL1, non-phosphorylated (ABL1, Homo sapiens, UniProt P00519, T315I)", "test": "binding, competition with immobilised ligand", "setting": "0.1 µM", "remaining binding": "33%"}
{"Structure (SMILES)": "O=C(NCC1CCOCC1)c1n[nH]cc1NC(=O)c1c(F)cccc1F", "target": "ABL1 F317I non-phosphorylated", "test": "binding, competition with immobilised ligand", "setting": "1 µM", "remaining binding": "86%"}
{"Structure (SMILES)": "F[C@@H]1CCN(c2nccc(-c3cnn4ncccc34)n2)C1", "target": "Tyrosine-protein kinase ABL1 (ABL1, Homo sapiens, UniProt P00519, E255K)", "test": "binding", "setting": "1 µM", "remaining binding": "100%"}
{"Structure (SMILES)": "C=CC(=O)N1CCC(C(=O)NCC(=O)N2CCN(c3nc(-c4cnc(N)nc4C(F)F)nc(N4CCOCC4)n3)CC2)CC1", "target": "ABL1 Q252H phosphorylated", "test": "binding, competition with immobilised ligand", "setting": "1 µM", "remaining binding": "100%"}
{"Structure (SMILES)": "Nc1ncc2c(n1)-c1c([nH]c3ccc(C#CC4CC4)cc13)CCCC2", "target": "Tyrosine-protein kinase ABL1, non-phosphorylated (ABL1, Homo sapiens, UniProt P00519, F317L)", "test": "binding, competition with immobilised ligand", "setting": "1 µM", "remaining binding": "63%"}
{"Structure (SMILES)": "C[C@H]1CCN(c2nccc(-c3cnn4ncccc34)n2)C1", "target": "ABL1 F317L", "test": "binding", "setting": "1 µM", "remaining binding": "82%"}
{"Structure (SMILES)": "CCOCCn1cc(C(=O)Nc2ccc(-n3nc(-c4cccnc4)cc3C(F)(F)F)cn2)ccc1=O", "target": "ABL1 Q252H phosphorylated", "test": "cell-free assay, competition with immobilised ligand", "setting": "1 µM", "remaining binding": "73%"}
{"Structure (SMILES)": "COc1ncc2cc3ccccc3nc2c1C#N", "target": "ABL1 Q252H phosphorylated", "test": "cell-free assay, competition with immobilised ligand", "setting": "5 µM", "remaining binding": "99%"}
{"Structure (SMILES)": "CN1CCN(c2ccc(Nc3nccc(-c4ccccc4)n3)cc2C(F)(F)F)CC1", "target": "ABL1 F317L", "test": "binding", "setting": "10 µM", "remaining binding": "66%"}
{"Structure (SMILES)": "O=C(c1ccc(Nc2nccc(-c3cc4ccccc4s3)n2)cc1)N1CCC(N2CCCC2)CC1", "target": "ABL1 F317I non-phosphorylated", "test": "binding, competition with immobilised ligand", "setting": "1 µM", "remaining binding": "92%"}
{"Structure (SMILES)": "N[C@@H]1CCN(c2nccc(-c3cnn4ncccc34)n2)C1", "target": "Tyrosine-protein kinase ABL1 (ABL1, Homo sapiens, UniProt P00519, F317I)", "test": "binding", "setting": "1 µM", "remaining binding": "100%"}
{"Structure (SMILES)": "O=C(NCCCN1CCOCC1)c1ccc(Nc2nccc(-c3cc4ccccc4s3)n2)cc1", "target": "ABL1 Q252H non-phosphorylated", "test": "binding, competition with immobilised ligand", "setting": "1 µM", "remaining binding": "34%"}
{"Structure (SMILES)": "CCN1CCN(Cc2ccc(C(=O)Nc3ccc(C)c(Oc4ccc5c(c4)CC(=O)N5)c3)cc2C(F)(F)F)CC1", "target": "ABL1 F317L phosphorylated", "test": "binding, competition with immobilised ligand", "setting": "1 µM", "remaining binding": "9.6%"}
{"Structure (SMILES)": "COc1cc(-c2cn(C3CCc4ccccc4N(CC(F)(F)F)C3=O)nn2)ccc1-n1ccc(C)n1 (stereo not drawn)", "target": "ABL1 Y253F phosphorylated", "test": "cell-free assay, competition with immobilised ligand", "setting": "1 µM", "remaining binding": "87%"}
{"Structure (SMILES)": "O=C(c1ccc(Nc2ncc(Cl)c(-c3ccc(Cl)s3)n2)cc1)N1CCC(N2CCCC2)CC1", "target": "ABL1 H396P phosphorylated", "test": "binding, competition with immobilised ligand", "setting": "1 µM", "remaining binding": "4.3%"}
{"Structure (SMILES)": "CC(=O)Nc1c(C(C)=O)c(=O)n(C)c2nc(-c3ccc(Cl)cc3Cl)c(-c3ccc(Cl)cc3)cc12", "target": "ABL1 F317L phosphorylated", "test": "cell-free assay, competition with immobilised ligand", "setting": "1 µM", "remaining binding": "100%"}
{"Structure (SMILES)": "O=C(NCCCN1CCOCC1)c1ccc(Nc2ncc(Cl)c(-c3ccc(Cl)s3)n2)cc1", "target": "Tyrosine-protein kinase ABL1, phosphorylated (ABL1, Homo sapiens, UniProt P00519, M351T)", "test": "binding, competition with immobilised ligand", "setting": "1 µM", "remaining binding": "27%"}
{"Structure (SMILES)": "O=C(Nc1c[nH]nc1C(=O)NC1CCNCC1)c1cc(F)cc(F)c1", "target": "ABL1 F317I non-phosphorylated", "test": "binding, competition with immobilised ligand", "setting": "1 µM", "remaining binding": "100%"}
{"Structure (SMILES)": "O=C(O)[C@@H]1[C@@H](Cn2nnc3ccccc3c2=O)CC[C@H]1C(=O)c1ccc(OCCC2CCOCC2)cc1", "target": "ABL1 F317I non-phosphorylated", "test": "binding, competition with immobilised ligand", "setting": "1 µM", "remaining binding": "82%"}
{"Structure (SMILES)": "c1cnn2ncc(-c3ccnc(N4CCC45COC5)n3)c2c1", "target": "ABL1 F317L", "test": "binding", "setting": "1 µM", "remaining binding": "53%"}
{"Structure (SMILES)": "c1cncc(-c2cccc(Nc3nccc(NC4CCCCC4)n3)c2)c1", "target": "ABL1 F317L phosphorylated", "test": "binding, competition with immobilised ligand", "setting": "10 µM", "remaining binding": "61%"}
